Test results as given in PMC3580944 (Journal of medicinal chemistry, 2011).
Entries after “also recorded” stand apart in the source; their conditions may differ. Where two headings read alike, the source gives them in different places. Marks after values point to notes of the source that are not given here.

Legend:
[1] = target: T1, Torpedo nACh receptor (Tetronarce californica, UniProt P02710+P02712+P02714+P02718); assay: Photoincorporation of [3H]6 into nACh receptor-rich Torpedo membranes; format: binding; details: for effect on nACh receptor subunit photolabeling by [3H]6: absence of agonist (resting state), 100 μM drug
Method in brief: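 Electric-organ membranes were held at 2 mg protein/mL in Torpedo saline (pH 7.0) with 1 mM oxidized glutathione. Aliquots (160 pmol ACh sites) were equilibrated 30 min with 1.7 μM tritiated test compound (12 Ci/mmol), alone or with 100 μM tetracaine, 100 μM phencyclidine, 300 μM parent anesthetic and/or 1 mM carbamylcholine. Samples were UV-irradiated (365 nm) on ice for 30 min, then run on SDS-PAGE. Read-outs were fluorography (2 weeks) and scintillation counting of excised subunit bands.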

[2] = tested on: GABAA receptor; details: cited from earlier work
[3] = target: α1β3γ2 GABAA receptors (benzodiazepine site) (Homo sapiens, UniProt P14867+P18507+P28472); format: binding; details: for Enhancement of specific [3H]flunitrazepam binding: maximal effect; for effect on [3H]flunitrazepam binding above 40 μM: above 40 μM up to 400 μM
[4] = pure propofol in water; cited from earlier work
[5] = tested on: Xenopus laevis tadpoles; details: read-out: General Anesthesia LoRR EC50, cited from earlier work
[6] = target: T1, Torpedo nACh receptor; assay: Inhibition of ACh-elicited currents of Torpedo nACh receptors in Xenopus oocytes; format: cell-based; details: 10 μM ACh (~EC20)
Method in brief: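 Two-electrode voltage clamp at room temperature on Xenopus oocytes. Oocytes were injected with ~25 ng Torpedo subunit cRNA at 2α:1β:1γ:1δ, clamped at −50 mV and perfused with ND96 (pH 7.5) at ~2 mL/min. 10 μM ACh was applied, then ACh plus rising test compound (10 mM DMSO stock diluted in ND96). Applications lasted 15–20 s with ~3 min washes. Currents were normalized to ACh alone and fit to a logistic equation; 3 oocytes.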

[7] = target: human α1β2γ2L GABAA receptor (Homo sapiens, UniProt P14867+P18507+P47870); assay: Two electrode voltage clamp of GABAA receptor currents in Xenopus oocytes; format: cell-based; details: for Imax of GABA current enhancement / nH of GABA current enhancement: 3 μM GABA (~EC5); for nH of GABA concentration response curve in the presence of drug: 6 μM 6; for nH of GABA concentration response curve in the presence of drug / Shift in GABA dose response curve to the left: 4.4 μM propofol; for Shift in GABA dose response curve to the left: twice the tadpole anesthesia EC50: 6 μM 6
[8] = target: α1β3γ2 GABAA receptors (agonist site) (Homo sapiens, UniProt P14867+P18507+P28472); assay: Modulation of [3H]muscimol binding to GABAA receptor membranes from HEK293 cells
[9] = Stability in aqueous buffer at 4°C; format: physicochemical; details: 0.01M Tris/HCl pH 7.4, concentration close to saturation
Method in brief: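 Excess test compound was stirred 24 h in 0.01 M Tris/HCl, pH 7.4, and centrifuged at 10,000g to give a near-saturated solution. This was stored at 4°C and monitored over time by reverse-phase HPLC (acetonitrile elution).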

[10] = Octanol/water partition coefficient by HPLC; format: physicochemical; details: estimated by HPLC of both phases
[11] = tested on: Xenopus laevis tadpoles; assay: General anesthetic potency, loss of righting reflexes; format: in vivo; details: recovery in fresh solution overnight
[12] = added to carbamylcholine-treated samples

Chain of α1β3γ2 GABAA receptors (agonist site) (P14867 28-456): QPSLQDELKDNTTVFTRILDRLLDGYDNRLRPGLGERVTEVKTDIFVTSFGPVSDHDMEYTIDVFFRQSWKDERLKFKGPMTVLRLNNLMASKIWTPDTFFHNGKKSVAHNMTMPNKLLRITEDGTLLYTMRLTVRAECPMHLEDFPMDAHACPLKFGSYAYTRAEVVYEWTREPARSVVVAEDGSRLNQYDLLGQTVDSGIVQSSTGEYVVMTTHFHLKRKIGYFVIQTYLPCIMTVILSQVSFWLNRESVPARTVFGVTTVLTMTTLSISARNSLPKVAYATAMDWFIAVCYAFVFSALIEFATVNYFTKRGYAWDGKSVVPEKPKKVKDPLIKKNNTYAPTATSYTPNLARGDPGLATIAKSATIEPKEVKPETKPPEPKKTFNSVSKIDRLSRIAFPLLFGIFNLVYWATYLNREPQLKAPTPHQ
Chain of α1β3γ2 GABAA receptors (agonist site) (P28472 26-473): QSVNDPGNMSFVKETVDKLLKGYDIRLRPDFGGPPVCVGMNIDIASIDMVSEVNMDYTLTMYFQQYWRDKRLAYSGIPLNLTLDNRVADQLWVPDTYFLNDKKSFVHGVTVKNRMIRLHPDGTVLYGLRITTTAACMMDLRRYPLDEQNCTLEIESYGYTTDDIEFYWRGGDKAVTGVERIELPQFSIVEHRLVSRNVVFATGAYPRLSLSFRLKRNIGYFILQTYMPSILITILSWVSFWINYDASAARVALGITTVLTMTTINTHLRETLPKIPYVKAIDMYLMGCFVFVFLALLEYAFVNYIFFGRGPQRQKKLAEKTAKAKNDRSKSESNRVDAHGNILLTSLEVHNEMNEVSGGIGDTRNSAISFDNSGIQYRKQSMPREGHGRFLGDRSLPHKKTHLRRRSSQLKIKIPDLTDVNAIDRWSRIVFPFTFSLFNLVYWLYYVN
Chain of α1β3γ2 GABAA receptors (agonist site) (P18507 40-475): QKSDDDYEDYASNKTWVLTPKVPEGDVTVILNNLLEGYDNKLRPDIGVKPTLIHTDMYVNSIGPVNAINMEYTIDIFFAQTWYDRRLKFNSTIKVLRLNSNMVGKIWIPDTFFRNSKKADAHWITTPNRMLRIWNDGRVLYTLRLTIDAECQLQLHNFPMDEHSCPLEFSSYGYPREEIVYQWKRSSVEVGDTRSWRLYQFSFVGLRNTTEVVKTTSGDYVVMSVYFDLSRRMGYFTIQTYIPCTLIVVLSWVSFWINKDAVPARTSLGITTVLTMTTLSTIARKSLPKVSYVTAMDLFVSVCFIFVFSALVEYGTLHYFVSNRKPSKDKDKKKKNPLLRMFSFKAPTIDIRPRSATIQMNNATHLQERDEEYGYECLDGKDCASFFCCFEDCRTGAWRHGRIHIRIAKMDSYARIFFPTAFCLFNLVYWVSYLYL
Chain of human α1β2γ2L GABAA receptor (P14867 28-456): as the sequence (P14867 28-456) above
Chain of human α1β2γ2L GABAA receptor (P47870 25-512 limits assumed): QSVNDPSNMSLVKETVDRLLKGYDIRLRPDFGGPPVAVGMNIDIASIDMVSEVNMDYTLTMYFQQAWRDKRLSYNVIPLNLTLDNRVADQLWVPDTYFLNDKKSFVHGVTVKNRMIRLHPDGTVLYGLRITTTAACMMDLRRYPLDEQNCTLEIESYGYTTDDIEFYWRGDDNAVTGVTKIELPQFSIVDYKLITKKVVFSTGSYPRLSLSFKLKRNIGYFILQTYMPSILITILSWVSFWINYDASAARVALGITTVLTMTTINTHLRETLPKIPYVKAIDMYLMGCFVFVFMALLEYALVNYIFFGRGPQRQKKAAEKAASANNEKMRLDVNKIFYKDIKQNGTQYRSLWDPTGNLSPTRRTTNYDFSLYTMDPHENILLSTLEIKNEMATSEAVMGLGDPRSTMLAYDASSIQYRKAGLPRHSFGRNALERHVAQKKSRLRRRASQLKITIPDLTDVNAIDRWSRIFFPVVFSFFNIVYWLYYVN
Chain of human α1β2γ2L GABAA receptor (P18507 40-475): as the sequence (P18507 40-475) above
Chain of α1β3γ2 GABAA receptors (benzodiazepine site) (P14867 28-456): as the sequence (P14867 28-456) above
Chain of α1β3γ2 GABAA receptors (benzodiazepine site) (P28472 26-473): as the sequence (P28472 26-473) above
Chain of α1β3γ2 GABAA receptors (benzodiazepine site) (P18507 40-475): as the sequence (P18507 40-475) above
T1 sequence (P02710 25-461): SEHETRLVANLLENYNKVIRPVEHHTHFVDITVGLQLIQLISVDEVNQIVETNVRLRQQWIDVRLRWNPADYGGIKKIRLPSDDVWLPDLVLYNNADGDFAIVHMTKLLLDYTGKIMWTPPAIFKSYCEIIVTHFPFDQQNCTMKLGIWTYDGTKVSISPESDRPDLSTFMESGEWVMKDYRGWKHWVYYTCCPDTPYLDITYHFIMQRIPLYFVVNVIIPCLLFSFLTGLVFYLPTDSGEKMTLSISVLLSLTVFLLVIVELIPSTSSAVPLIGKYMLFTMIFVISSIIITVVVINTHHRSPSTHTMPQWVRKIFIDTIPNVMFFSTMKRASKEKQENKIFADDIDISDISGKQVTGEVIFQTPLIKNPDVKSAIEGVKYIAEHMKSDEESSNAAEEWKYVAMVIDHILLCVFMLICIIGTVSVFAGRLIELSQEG
T1 sequence (P02712 25-493): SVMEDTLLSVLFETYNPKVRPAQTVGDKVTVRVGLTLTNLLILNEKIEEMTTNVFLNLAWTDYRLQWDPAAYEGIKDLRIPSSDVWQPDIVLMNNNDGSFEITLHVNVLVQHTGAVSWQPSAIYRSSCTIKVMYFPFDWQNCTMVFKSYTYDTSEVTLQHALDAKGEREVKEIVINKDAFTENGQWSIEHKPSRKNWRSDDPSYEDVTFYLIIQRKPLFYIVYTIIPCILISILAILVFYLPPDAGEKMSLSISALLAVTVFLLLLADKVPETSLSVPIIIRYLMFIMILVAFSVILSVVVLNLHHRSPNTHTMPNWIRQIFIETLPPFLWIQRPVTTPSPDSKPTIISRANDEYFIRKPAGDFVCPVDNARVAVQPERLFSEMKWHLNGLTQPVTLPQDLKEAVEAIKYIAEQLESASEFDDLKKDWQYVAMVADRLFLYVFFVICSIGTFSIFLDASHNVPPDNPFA
T1 sequence (P02714 18-506): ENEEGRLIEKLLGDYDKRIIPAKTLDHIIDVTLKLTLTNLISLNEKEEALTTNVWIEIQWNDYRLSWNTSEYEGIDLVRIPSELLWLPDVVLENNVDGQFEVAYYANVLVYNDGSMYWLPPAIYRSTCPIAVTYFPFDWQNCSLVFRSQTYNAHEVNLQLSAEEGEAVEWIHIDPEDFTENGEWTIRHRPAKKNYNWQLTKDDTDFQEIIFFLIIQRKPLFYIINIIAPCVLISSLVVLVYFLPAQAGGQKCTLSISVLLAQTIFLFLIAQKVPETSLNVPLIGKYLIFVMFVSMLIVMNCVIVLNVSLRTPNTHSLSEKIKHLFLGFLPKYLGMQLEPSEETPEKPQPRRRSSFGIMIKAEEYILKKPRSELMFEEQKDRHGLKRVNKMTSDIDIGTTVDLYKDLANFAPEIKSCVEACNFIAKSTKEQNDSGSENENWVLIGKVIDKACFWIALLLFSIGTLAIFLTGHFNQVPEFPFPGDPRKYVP
T1 sequence (P02718 22-522): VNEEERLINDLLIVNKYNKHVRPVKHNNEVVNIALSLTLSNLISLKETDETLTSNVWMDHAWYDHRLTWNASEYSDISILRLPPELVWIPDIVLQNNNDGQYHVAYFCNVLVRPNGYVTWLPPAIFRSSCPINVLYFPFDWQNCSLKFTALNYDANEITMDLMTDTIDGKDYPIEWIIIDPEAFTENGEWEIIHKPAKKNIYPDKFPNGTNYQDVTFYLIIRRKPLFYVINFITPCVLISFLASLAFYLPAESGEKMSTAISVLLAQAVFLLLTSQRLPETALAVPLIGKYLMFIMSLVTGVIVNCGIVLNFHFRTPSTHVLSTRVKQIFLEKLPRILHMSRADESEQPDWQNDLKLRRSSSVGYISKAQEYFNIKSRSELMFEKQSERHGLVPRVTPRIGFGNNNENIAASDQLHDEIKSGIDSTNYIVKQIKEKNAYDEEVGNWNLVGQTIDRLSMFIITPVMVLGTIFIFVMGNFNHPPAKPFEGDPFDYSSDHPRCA

SMILES: CC(C)c1cc(CCCC2(C)N=N2)cc(C(C)C)c1O [[^3H]6, ^3H-2,6-Diisopropyl-4-[3-(3-methyl-3H-diazirin-3-yl)-propyl]-phenol]
- carbamylcholine-enhanced 3H photoincorporation in nACh receptor α-subunit ([1]; 1.7 μM [3H]6): 3000 cpm
- fraction of nACh receptor α-subunits photolabeled ([1]; 1.7 μM [3H]6, carbamylcholine-enhanced): 0.2%

SMILES: CC(C)c1cccc(C(C)C)c1O [propofol, 2,6-diisopropylphenol]
- Direct activation, currents as % of the maximal GABA response ([2]; propofol alone): 30 – 70%
- Direct activation ([2]; ref Krasowski et al, 2001 [2]): 67%
- Enhancement of [3H]flunitrazepam binding ([3]; 1.5 nM [3H]flunitrazepam): 2x ^a
- Enhancement of specific [3H]flunitrazepam binding ([3]; 1.5 nM [3H]flunitrazepam): ~ 200%
- effect on [3H]flunitrazepam binding above 40 μM [3]: caused a rapid decrease in binding
- saturated concentration in water [4]: 1 ± 0.02 mM
- EC50 ([5]; ref Hall et al, 2010 [13]): 2800 nM
- EC50 ([5]; ref Krasowski et al, 2001 [2]): 1900 nM
- nH of ACh current inhibition [6]: 0.8 ± 0.1
- Imax of GABA current enhancement [7]: 16 ± 3%
- nH of GABA current enhancement [7]: 1.7 ± 1.2
- nH of GABA concentration response curve in the presence of drug [7]: 1.1 ± 0.3
- Direct activation, current as % of maximal GABA response ([7]; absence of GABA): 30–50%
- Shift in GABA dose response curve to the left [7]: 11 ^a fold
- additional increase of [3H]6 photoincorporation [1, 12]: ~ 20%
- Enhancement of [3H]muscimol binding ([8]; 3 nM [3H]muscimol): 2.4x ^a
- effect on [3H]muscimol binding above 30 μM ([8]; above 30 μM): caused a sharp decrease in binding

SMILES: c1ccc(C2(N3CCCCC3)CCCCC2)cc1 [phencyclidine]
- effect on nACh receptor subunit photolabeling by [3H]6 [1]: little effect
- additional decrease of [3H]6 photoincorporation [1, 12]: ~ 20%

SMILES: CCCCNc1ccc(C(=O)OCCN(C)C)cc1 [tetracaine]
- effect on nACh receptor subunit photolabeling by [3H]6 [1]: little effect; also recorded: no effect

SMILES: CC(C)c1cc(CCCC2(C)N=N2)cc(C(C)C)c1O [Compound 6, 2,6-Diisopropyl-4-[3-(3-methyl-3H-diazirin-3-yl)-propyl]-phenol]
- EC50 [3]: ~500 nM
- Enhancement of specific [3H]flunitrazepam binding ([3]; 1.5 nM [3H]flunitrazepam): ~ 150%
- effect on [3H]flunitrazepam binding above 40 μM [3]: caused no further change
- time stable in buffer [9]: at least 2.5 days
- octanol/water partition coefficient [10]: 15,600 ± 1200
- reversibility of anesthesia [11]: reversible
- nH of ACh current inhibition [6]: 0.9 ± 0.2
- Imax of GABA current enhancement [7]: 22 ± 6%
- nH of GABA current enhancement [7]: 1.4 ± 1.3
- nH of GABA concentration response curve in the presence of drug [7]: 0.9 ± 0.2
- Shift in GABA dose response curve to the left [7]: 9 ^a fold
- EC50 [8]: ~500 nM

SMILES: CC(C)c1ccc(C2(C(F)(F)F)N=N2)cc1O [m-TFD-propofol, 2-isopropyl-5-[3-(trifluoromethyl)-3H-diazirin-3-yl]phenol]
- Direct activation ([2]; m-TFD-propofol at 30 μM, ref Hall et al, 2010 [13]): no direct agonist activity
- EC50 ([5]; ref Hall et al, 2010 [13]): 3100 nM
